Assay outcomes from PubChem.
This is a sample that favours compounds with a hit; in the whole collection about 4.8% have one here.
PAFAH1B2 inh = PAFAH1B2 enzyme inhibitors, primary screen, biochemical, fluorescence polarization, human. recombinant PAFAH1B2, FP-rhodamine activity probe. inhibition, % at 3.39 µM. 340,000 compounds, 1.2% hits. AID 492953, 2010;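 active = inhibition above the mean of all tested compounds plus 3 SD, cut at about 24% in these data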;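 also: 0% = enzyme with DMSO and 100% = wells lacking PAFAH1B2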
UCH37 DUB inh = inhibitors of human UCH37 deubiquitinase, primary screen, biochemical, Ub-AMC cleavage, fluorescence; inhibition, % (concentration not given with the values); AID 588478, 2011; Ubiquitin carboxyl-terminal hydrolase isozyme L5 (Homo sapiens), Q9Y5K5; 330,000 compounds, 0.33% hits; purified proteasome/UCH37;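 active = mean inhibition over replicate wells above about 20%, limit read from the data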;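 also: 0% = compound-free wells with enzyme and 100% = wells lacking proteasome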
Target sequence (Q9Y5K5 whole entry, looked up): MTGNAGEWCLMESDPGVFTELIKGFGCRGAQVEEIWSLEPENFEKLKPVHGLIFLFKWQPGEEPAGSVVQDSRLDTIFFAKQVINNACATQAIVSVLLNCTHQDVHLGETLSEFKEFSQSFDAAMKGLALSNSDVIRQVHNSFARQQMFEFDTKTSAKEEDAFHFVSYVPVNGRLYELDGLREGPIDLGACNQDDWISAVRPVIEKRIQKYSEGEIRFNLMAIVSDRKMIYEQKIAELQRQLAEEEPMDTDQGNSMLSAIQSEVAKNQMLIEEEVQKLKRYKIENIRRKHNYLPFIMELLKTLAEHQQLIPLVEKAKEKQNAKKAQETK
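Test system – human UCH37 enzyme supplied as purified proteasome complex · Incubation – 30 min preincubation with enzyme, 25 min cleavage at room temperature · Detection – AMC fluorescence from Ub-AMC cleavage, excitation 355 nm, emission 460 nm · Benchmarks – no-proteasome wells (full inhibition) and compound-free wells (no inhibition)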
GRIN3A LBD mod = binders of NR3A ligand-binding domain, primary screen, biophysical, differential scanning fluorimetry, uHTS; Glutamate receptor ionotropic, NMDA 3A (GRIN3A) ligand-binding domain; NR3A LBD differential scanning fluorimetry, Tm shift; 0% = protein alone, 100% = glycine-bound protein; Tm shift relative to glycine control, % at 25 µM; 340,000 compounds, 2.5% hits; AID 1259313, 2017;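 active = melting temperature shift of at least 10% of the positive control shift, at one fixed dose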
PAFAH1B3 FP inh = PAFAH1B3 enzyme inhibitors, primary screen, biochemical, fluorescence polarization, human; Platelet-activating factor acetylhydrolase IB subunit alpha1 (Homo sapiens), Q15102; recombinant PAFAH1B3, FP-rhodamine probe; inhibition, % at 3.39 µM; 340,000 compounds, 0.28% hits; AID 492972, 2010;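 active = inhibition above the screen-wide average of all tested compounds plus 3 SD, cut at about 25% in these data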;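 also: 0% = enzyme with DMSO only and 100% = wells lacking PAFAH1B3 protein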
PAFAH2 inh = PAFAH2 enzyme inhibitors, primary screen, biochemical, fluorescence polarization, human | Platelet-activating factor acetylhydrolase 2, cytoplasmic (Homo sapiens), Q99487 | recombinant PAFAH2, FP-rhodamine activity probe | inhibition, % at 3.39 µM | 340,000 compounds, 0.99% hits | AID 492956, 2010;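 active = inhibition above the mean over all tested compounds plus 3 SD, cut at about 30% in these data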;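 also: inhibitors block probe labeling of enzyme so polarization drops; 0% = enzyme with DMSO and 100% = wells lacking PAFAH2 protein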
pPAFAH FP inh = pPAFAH enzyme inhibitors, primary screen, biochemical, fluorescence polarization, human. inhibition, % at 3.39 µM. AID 463082, 2010. Platelet-activating factor acetylhydrolase (Homo sapiens), Q13093. recombinant pPAFAH, FP-rhodamine probe fluorescence polarization. 330,000 compounds, 1.5% hits;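 active = inhibition above the mean inhibition across the screen plus 3 SD, cut at about 25% in these data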;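 also: inhibitors block binding of the rhodamine activity-based probe so polarization drops; 0% = enzyme with DMSO and 100% = wells lacking pPAFAH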
* hit, by the source's call; x = no result given.

SMILES	PAFAH1B2 inh	UCH37 DUB inh	GRIN3A LBD mod	PAFAH1B3 FP inh	PAFAH2 inh	pPAFAH FP inh
COc1ccc(N/N=C(/C#N)S(=O)(=O)c2nsc(C)c2C#N)cc1	3.2	x	1.6	5.3	6.7	8.6
CCOC(=O)c1ccc(N2CCN(c3ccccc3F)CC2)c(NC(=O)Nc2cccc(OC)c2)c1	-8.3	1.5	10.6*	-22.1	-10.3	25.6*
CC(=NN=Cc1ccccc1)c1nnn(-c2nonc2N)c1C	x	2.9	x	x	x	x
Oc1ccc(C=NNC(=S)Nc2cccnc2)nc1	4.7	x	11.0*	14.5	3.4	x
Cc1ccc(S(=O)(=O)N=C(Sc2ccccc2)c2ccccc2)cc1	x	2.3	x	x	x	x
CCCOc1ccc(C=NO)cc1	x	1.9	x	x	x	x
CC(=O)NC(CC(C)C)C(=O)NC(Cc1ccccc1)C(=O)CCl (stereo not given)	-0.8	x	16.8*	9.8	3.9	x
CC(=NNS(C)(=O)=O)c1ccc(C)cc1	x	1.9	x	x	x	x
C[C@H](CO)N1C[C@H](C)[C@@H](CN(C)Cc2ccc(Cl)c(Cl)c2)Oc2c(NC(=O)CCC(F)(F)F)cccc2C1=O	-2.8	2.7	-11.4	2.2	4.8	-2.8
COc1cc(/C=C/C(=O)c2ccc(NS(=O)(=O)c3ccc(C)cc3)cc2)cc(OC)c1O	22.9	-5.3	11.2*	8.1	2.0	23.5
Cc1c(C(=O)NN=Cc2ccoc2)cccc1[N+](=O)[O-]	x	3.1	x	x	x	x
CC(C)S(=O)(=O)c1nsc2nc(=O)c(/C=C3\C=Nc4ccccc43)c(N)n12	9.2	-1.3	23.4*	0.9	1.3	14.5
COCc1cc(C)nc(OCC(=O)NN=Cc2cccc(OC)c2)c1C#N	x	-26.0	x	x	x	x
CC(=NNC(=O)c1nnn(-c2nonc2N)c1C(C)C)c1ccc2ccccc2c1	x	4.1	x	x	x	x
O=C(CSc1nc2ccccc2s1)Nc1ccc2c(c1)oc1ccccc12	-5.1	-2.0	39.0*	-0.2	-14.4	7.1
COc1ccc(C=NNC(=O)CNC(=O)c2ccc(S(=O)(=O)N3CCOCC3)cc2)c(OC)c1	x	5.9	x	x	x	x
NS(=O)(=O)c1cc(C(=O)OCC(=O)NC2CCCCCCC2)ccc1Cl	15.5	5.0	0.6	6.2	8.7	x
O=C(NCCO)C(=O)NCC1OCCCN1S(=O)(=O)c1cc(F)ccc1F (stereo not given)	2.0	3.7	136.0*	22.5	0.7	1.3
O=C(CSc1nc2[nH]ncc2c(=O)[nH]1)Nc1ccccc1C(F)(F)F	2.8	-0.9	1.2	3.8	3.2	3.6
COc1ccccc1C(=O)NCC(=O)N1CCN(S(=O)(=O)c2ccc3c(c2)OCCO3)CC1	4.3	0.6	13.4*	5.0	3.7	0.6
C=C(C)c1cccc(C(C)(C)NC(=O)Nc2ccc(C(C)=O)cc2)c1	4.4	1.5	-2.6	-1.2	-12.4	-3.6
CC(Nc1n[nH]c(=O)[nH]c1=O)C(=O)NN=Cc1ccccc1 (stereo not given)	x	3.3	x	x	x	x
Cc1ccc2cc(CN(CCN(C)C)C(=O)Nc3ccc(Cl)cc3)c(=O)[nH]c2c1	-0.1	6.6	11.2*	13.0	2.1	-3.4
Cc1nn(-c2cccc(C(F)(F)F)c2)c(Cl)c1C=Nn1cnnc1	x	-4.0	x	x	x	x
O=C(COC(=O)Cc1ccc(Br)cc1)NC12CC3CC(CC(C3)C1)C2	38.3*	0.0	-3.5	13.8	4.4	25.9*
SMILES	PAFAH1B2 inh	UCH37 DUB inh	GRIN3A LBD mod	PAFAH1B3 FP inh	PAFAH2 inh	pPAFAH FP inh
Cc1ccccc1N=Nc1c(N)n[nH]c1N	2.9	11.3	7.4	2.1	-2.0	x
O=C(O)c1ccc(NS(=O)(=O)c2ccc3c(c2)C2C=CCC2C(c2ccccc2F)N3)cc1 (stereo not given)	16.9	6.0	-97.2	41.9*	41.0*	x
Cc1ccc(S(=O)(=O)N2CCOCC2)cc1C(=O)OCC(=O)c1c(N)n(C)c(=O)n(C)c1=O	1.9	3.1	1.2	6.8	3.7	-2.1
CC1CC(=NNC(=S)NCc2ccccc2)CC(C)(C)C1 (stereo not given)	x	6.2	x	x	x	x
CCCc1c(C(=O)N/N=C/c2cccc3ccccc23)nnn1-c1nonc1N	1.2	x	39.5*	10.1	2.5	-10.0
CNC(=S)NN=Cc1cccc(OCc2ccccc2F)c1	x	4.7	x	x	x	x
C/C(=N\NC(=O)CNc1cccc(C(F)(F)F)c1)c1ccc(Br)cc1	6.6	x	18.0*	6.2	-6.4	6.8
Nc1nonc1-n1nnc(C(=O)NN=Cc2cccs2)c1CSc1ccccc1	x	-1.6	x	x	x	x
CCc1ccc(NC(=O)COC(=O)/C(=C/c2ccccc2OC)c2ccccc2)cc1	-11.1	7.0	23.0*	-21.8	-5.6	-1.7
S=C(NCCc1ccccc1)Nc1ccc(Br)cc1	9.8	6.1	33.0*	7.9	-6.8	-0.1
Nc1nonc1-n1nnc(C(=O)NN=Cc2ccc(OCc3cccc(Cl)c3)cc2)c1CN1CCCCC1	x	5.5	x	x	x	x
